{"source": "ChEMBL document CHEMBL1687758", "about": "“Azithromycin alters macrophage phenotype and pulmonary compartmentalization during lung infection with Pseudomonas” (2010)", "key": {"Mus musculus [1]": {"test_system": "Mus musculus", "experiment": "Immunomodulatory activity in Pseudomonas aeruginosa M57-15 infected C57BL/6 mouse lung assessed as increase of MHC2 expression in CD11b+ Gr1+ cells in lung digest at 0.16 g/kg, po measured after 7 days by flow cytometry", "assay_type": "functional, organism-based", "outline": "(§1)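 Oral gavage of 0.16 g/kg daily (2% methylcellulose vehicle) began 4 days before intratracheal bead infection (1 × 105 to 2 × 10^5 CFU). On days 3, 7 and 14, cells were taken from lavage (0.3 mM EDTA buffer) and from collagenase/DNase lung digest (1 h, 37°C). Cells were stained for CD11b, CD11c, Gr-1, CD4, CD80, MHC-II and MR, with more than 50,000 events acquired. Counts were gated percent × manual cell count.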"}, "Mus musculus [2]": {"test_system": "Mus musculus", "experiment": "Immunomodulatory activity in Pseudomonas aeruginosa M57-15 infected C57BL/6 mouse lung assessed as increase of mannose receptor expression in CD11b+ Gr1+ cells in alveolar space at 0.16 g/kg, po measured after 7 days by flow cytometry", "assay_type": "functional, organism-based", "outline": "as §1"}, "Mus musculus [3]": {"test_system": "Mus musculus", "experiment": "Immunomodulatory activity in Pseudomonas aeruginosa M57-15 infected C57BL/6 mouse lung assessed as increase of CD4+ T cell in lung lavage fluid at 0.16 g/kg, po measured after 7 to 14 days by flow cytometry", "assay_type": "functional, organism-based", "outline": "as §1"}, "Mus musculus [4]": {"test_system": "Mus musculus", "experiment": "Immunomodulatory activity in Pseudomonas aeruginosa M57-15 infected C57BL/6 mouse lung assessed as increase of arginase activity in lung digest at 0.16 g/kg, po measured after 7 days"}, "Pseudomonas aeruginosa": {"test_system": "Pseudomonas aeruginosa", "experiment": "Antibacterial activity against Pseudomonas aeruginosa M57-15 infected in C57BL/6 mouse assessed as increase of host survival time at 0.16 g/kg, po measured up to 14 days", "assay_type": "functional, organism-based", "outline": "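For survival, mice received 1.3 × 10^6 CFU (1× LD50) intratracheally in agarose beads under isoflurane. Daily oral gavage of 0.16 g/kg in 2% methylcellulose, or vehicle, began 4 days before infection. Survival curves were compared by log-rank.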"}, "Mus musculus [5]": {"test_system": "Mus musculus", "experiment": "Immunomodulatory activity in Pseudomonas aeruginosa M57-15 infected C57BL/6 mouse lung assessed as CD11b+c- cell expression level in lung digest at 0.16 g/kg, po measured after 7 days by flow cytometry (reference value: 17.07 +/- 4.84 %)", "assay_type": "functional", "outline": "as §1"}, "Mus musculus [6]": {"test_system": "Mus musculus", "experiment": "Immunomodulatory activity in Pseudomonas aeruginosa M57-15 infected C57BL/6 mouse lung assessed as decrease of CCL2 production in CD11b+ cells in lung lavage fluid at 0.16 g/kg, po measured after 7 days by flow cytometry", "assay_type": "functional, organism-based", "outline": "(§2)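 The first 1-ml lavage wash was frozen at −80°C. Samples diluted 5-fold were incubated 3 h at room temperature with capture beads for a cytometric bead array (IL-12p70, CCL2, TNF-α, IL-10, IFN-γ, IL-6) plus a PE-conjugated detection antibody. Fluorescence was read by flow cytometry against standard curves. Mice had daily oral 0.16 g/kg from 4 days before intratracheal infection.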"}, "Mus musculus [7]": {"test_system": "Mus musculus", "experiment": "Immunomodulatory activity in Pseudomonas aeruginosa M57-15 infected C57BL/6 mouse lung assessed as decrease of TNFalpha production in CD11b+ cells in lung lavage fluid at 0.16 g/kg, po measured after 7 days by flow cytometry", "assay_type": "functional, organism-based", "outline": "as §2"}, "Mus musculus [8]": {"test_system": "Mus musculus", "experiment": "Immunomodulatory activity in Pseudomonas aeruginosa M57-15 infected C57BL/6 mouse lung assessed as increase of mannose receptor expression in CD11b+ Gr1+ cells in lung digest at 0.16 g/kg, po measured after 7 days by flow cytometry", "assay_type": "functional, organism-based", "outline": "as §1"}, "Mus musculus [9]": {"test_system": "Mus musculus", "experiment": "Immunomodulatory activity in Pseudomonas aeruginosa M57-15 infected C57BL/6 mouse lung assessed as up-regulation of MHC2 expression in CD11+ Gr1- cells in lung digest at 0.16 g/kg, po measured after 7 days by flow cytometry", "assay_type": "functional, organism-based", "outline": "as §1"}, "Mus musculus [10]": {"test_system": "Mus musculus", "experiment": "Immunomodulatory activity in Pseudomonas aeruginosa M57-15 infected C57BL/6 mouse lung assessed as effect on CD11b+ cells infiltration in lung lavage fluid at 0.16 g/kg, po measured after 7 days by flow cytometry", "assay_type": "functional, organism-based", "outline": "as §1"}, "Mus musculus [11]": {"test_system": "Mus musculus", "experiment": "Immunomodulatory activity in Pseudomonas aeruginosa M57-15 infected C57BL/6 mouse lung assessed as increase of total cells in lung digest at 0.16 g/kg, po measured after 14 days by flow cytometry", "assay_type": "functional, organism-based", "outline": "as §1"}, "Mus musculus [12]": {"test_system": "Mus musculus", "experiment": "Immunomodulatory activity in Pseudomonas aeruginosa M57-15 infected C57BL/6 mouse lung assessed as decrease of TNFalpha production in CD11b+ cells in lung digest at 0.16 g/kg, po measured after 7 days by flow cytometry", "assay_type": "functional, organism-based", "outline": "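Lung digest cells (2 × 106) were stimulated for 4 h with 50 ng/ml PMA and 500 ng/ml ionomycin plus 10 μg/ml brefeldin A. They were surface-stained for CD11b/CD11c, fixed in 4% formalin, permeabilized with 0.05% saponin, Fc-blocked, and stained for intracellular TNF-α and IL-10 for flow cytometry. Mice were dosed at 0.16 g/kg by daily oral gavage from 4 days before infection.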"}, "Mus musculus [13]": {"test_system": "Mus musculus", "experiment": "Immunomodulatory activity in Pseudomonas aeruginosa M57-15 infected C57BL/6 mouse lung assessed as increase of MHC2 expression in CD11b+ Gr1+ cells in alveolar space at 0.16 g/kg, po measured after 7 days by flow cytometry", "assay_type": "functional, organism-based", "outline": "as §1"}, "Mus musculus [14]": {"test_system": "Mus musculus", "experiment": "Immunomodulatory activity in Pseudomonas aeruginosa M57-15 infected C57BL/6 mouse lung assessed as CD11b+c+ cell expression level in lung digest at 0.16 g/kg, po measured after 7 days by flow cytometry (reference value: 5.16 +/- 1.09 %)", "assay_type": "functional", "outline": "as §1"}, "Mus musculus [15]": {"test_system": "Mus musculus", "experiment": "Immunomodulatory activity in Pseudomonas aeruginosa M57-15 infected C57BL/6 mouse lung assessed as up-regulation of CCR7 expression in CD11+ Gr1- cells in lung digest at 0.16 g/kg, po measured after 7 days by flow cytometry", "assay_type": "functional, organism-based", "outline": "as §1"}, "Mus musculus [16]": {"test_system": "Mus musculus", "experiment": "Immunomodulatory activity in Pseudomonas aeruginosa M57-15 infected C57BL/6 mouse lung assessed as increase of total cells in lung digest at 0.16 g/kg, po measured by flow cytometry"}, "Mus musculus [17]": {"test_system": "Mus musculus", "experiment": "Immunomodulatory activity in Pseudomonas aeruginosa M57-15 infected C57BL/6 mouse lung assessed as reduction of CD11b- and Gr-1+ cells infiltration in lung lavage fluid at 0.16 g/kg, po measured after 7 days by flow cytometry", "assay_type": "functional, organism-based", "conditions": "in the assay text read “lung digest” for “lung lavage fluid”", "outline": "as §1"}, "Mus musculus [18]": {"test_system": "Mus musculus", "experiment": "Immunomodulatory activity in Pseudomonas aeruginosa M57-15 infected C57BL/6 mouse lung assessed as decrease of IFN-gamma production in CD11b+ cells in lung lavage fluid at 0.16 g/kg, po measured after 7 days by flow cytometry", "assay_type": "functional, organism-based", "outline": "as §2"}, "Mus musculus [19]": {"test_system": "Mus musculus", "experiment": "Immunomodulatory activity in Pseudomonas aeruginosa M57-15 infected C57BL/6 mouse lung assessed as CD11b-c+ cell expression level in lung lavage fluid at 0.16 g/kg, po measured after 3 days by flow cytometry (reference value: 47.01 +/- 33.74 %)", "assay_type": "functional", "outline": "as §1"}, "Mus musculus [20]": {"test_system": "Mus musculus", "experiment": "Immunomodulatory activity in Pseudomonas aeruginosa M57-15 infected C57BL/6 mouse lung assessed as CD11b-c+ cell expression level in lung digest at 0.16 g/kg, po measured after 14 days by flow cytometry (reference value: 23.93 +/- 4.10 %)", "assay_type": "functional", "outline": "as §1"}, "Mus musculus [21]": {"test_system": "Mus musculus", "experiment": "Immunomodulatory activity in Pseudomonas aeruginosa M57-15 infected C57BL/6 mouse lung assessed as CD11b+c+ cell expression level in lung digest at 0.16 g/kg, po measured after 14 days by flow cytometry (reference value: 6.6 +/- 1.86 %)", "assay_type": "functional", "outline": "as §1"}}, "note": "The source made the active and inactive calls. No cut-off for these calls is given here."}
{"smiles": "CC[C@H]1OC(=O)[C@H](C)[C@@H](O[C@H]2C[C@@](C)(OC)[C@@H](O)[C@H](C)O2)[C@H](C)[C@@H](O[C@@H]2O[C@H](C)C[C@H](N(C)C)[C@H]2O)[C@](C)(O)C[C@@H](C)CN(C)[C@H](C)[C@@H](O)[C@]1(C)O", "note": "[AZITHROMYCIN]", "values": [{"measurement": "Activity", "setting": "Mus musculus [1]", "result": "Active"}, {"measurement": "Activity", "setting": "Mus musculus [2]", "result": "Active"}, {"measurement": "Activity", "setting": "Mus musculus [3]", "result": "Active"}, {"measurement": "Activity", "setting": "Mus musculus [4]", "result": "Active"}, {"measurement": "Activity", "setting": "Pseudomonas aeruginosa", "result": "inactive"}, {"measurement": "Activity", "setting": "Mus musculus [5]", "result": 16.83, "unit": "%"}, {"measurement": "Activity", "setting": "Mus musculus [6]", "result": "Active"}, {"measurement": "Activity", "setting": "Mus musculus [7]", "result": "Active"}, {"measurement": "Activity", "setting": "Mus musculus [8]", "result": "Active"}, {"measurement": "Activity", "setting": "Mus musculus [9]", "result": "Active"}, {"measurement": "Activity", "setting": "Mus musculus [10]", "result": "Active"}, {"measurement": "Activity", "setting": "Mus musculus [11]", "result": "Active"}, {"measurement": "Activity", "setting": "Mus musculus [12]", "result": "Active"}, {"measurement": "Activity", "setting": "Mus musculus [13]", "result": "Active"}, {"measurement": "Activity", "setting": "Mus musculus [14]", "result": 17.1, "unit": "%"}, {"measurement": "Activity", "setting": "Mus musculus [15]", "result": "Active"}, {"measurement": "Activity", "setting": "Mus musculus [16]", "result": "Active"}, {"measurement": "Activity", "setting": "Mus musculus [17]", "result": "Active"}, {"measurement": "Activity", "setting": "Mus musculus [18]", "result": "inactive"}, {"measurement": "Activity", "setting": "Mus musculus [19]", "result": 34.84, "unit": "%"}, {"measurement": "Activity", "setting": "Mus musculus [20]", "result": 18.18, "unit": "%"}, {"measurement": "Activity", "setting": "Mus musculus [21]", "result": 4.31, "unit": "%"}]}
